A selection: hits, their analogues and other compounds. The true share with any hit is near 9%.
M1 ag: M1 muscarinic receptor agonism; 64,000 tested, 3% active; AID 626; B-score at 10 µM; CHO-M1 cells, Fluo-4 calcium fluorescence, agonist mode; active compounds read high;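 active means fluorescence rise, raw or as B-score row- and column-corrected plate score, outside the 99.7% band of its plate's samples, either direction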
M1 antagonist: M1 muscarinic receptor (rat) antagonism | CHO-M1 cells, Fluo-4 calcium, ACh EC80 antagonist mode; active compounds read low | 64,000 tested, 3.4% active | AID 628 | B-score at 10 µM;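 active means calcium fluorescence response, raw or row-and-column corrected B-score, differing from the plate sample mean either way at a set confidence level, mostly lower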
Target sequence (P08482 whole entry, looked up): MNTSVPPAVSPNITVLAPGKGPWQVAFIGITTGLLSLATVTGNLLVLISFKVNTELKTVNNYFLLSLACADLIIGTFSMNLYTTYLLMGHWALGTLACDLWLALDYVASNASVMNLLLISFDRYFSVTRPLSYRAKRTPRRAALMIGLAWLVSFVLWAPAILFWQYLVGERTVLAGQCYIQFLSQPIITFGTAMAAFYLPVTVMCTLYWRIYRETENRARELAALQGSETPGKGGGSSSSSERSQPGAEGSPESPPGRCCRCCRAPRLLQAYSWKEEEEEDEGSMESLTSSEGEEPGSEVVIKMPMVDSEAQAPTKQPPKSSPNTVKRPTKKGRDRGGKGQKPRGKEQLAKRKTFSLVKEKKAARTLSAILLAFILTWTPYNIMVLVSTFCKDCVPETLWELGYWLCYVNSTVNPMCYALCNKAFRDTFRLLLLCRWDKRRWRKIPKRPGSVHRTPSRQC
AP ELISA ortho: orthogonal test for alternative complement pathway inhibitors. 62,000 tested, 0.08% active. Human serum alternative complement pathway, LPS-coated ELISA, C3 deposition; tested in compound mixtures. inhibition, % at 5 µM. AID 1235;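 active means inhibition above 30% in each of the two pooled mixtures holding the compound, so the lower value exceeds 30%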;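 further: 0% = serum in Mg-EGTA without compound and 100% = EDTA serum blank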
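Test system: human serum complement alternative pathway, C3 deposition onto LPS / Medium: Mg2+-EGTA GVB++ buffer containing human serum at 1:15 dilution / Probe or stimulus: Plate-bound LPS / Times: 1 h at 37 °C / Signal: ELISA with HRP anti-human C3 antibody, TMB substrate, absorbance 450 nm / Measure: percent inhibition / Repeats: two pool placements per compound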
mHtt clearance: compounds clearing mutant huntingtin protein. HeLa Exon1htt(103Q)mCFP, aggregate imaging; zero = plate's median compound well. inhibition, % at 1.5 µM. 47,000 tested, 0.42% active;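 active means inhibition of aggregate fluorescence above about 70%, also judged a hit by eye on the cell image, limit read from the data, passing the limit was not always enough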;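 further: cells exposed to compound for three days before fixation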
D1 mod: D1 dopamine receptor (human) allosteric modulation; P21728; HEK293 D1, CRE-luciferase, dopamine EC30 potentiation; actives deviate in either direction; B-score at 10 µM; 58,000 tested, 5.9% active; AID 641;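 active means luminescence count or its row- and column-corrected plate score outside the 99.7% band of the plate's sample wells, on either side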
D1 PAM confirm: confirmation of human D1 dopamine receptor allosteric modulators | shares compounds with D1 mod | AID 642 | luminescence at 10 µM | HEK293 D1 CRE-luciferase, dopamine EC30 potentiation; active compounds read high | 2,200 tested, 88% active;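 active means luminescence in either of two replicates above the same-plate mean plus 3 SD of the low-dose dopamine control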
D1 ag no DA: secondary test of D1 modulators: activity without dopamine; shares compounds with D1 mod; HEK293 D1 CRE-luciferase, luminescence, no dopamine; active compounds read high; luminescence at 10 µM; 1,900 tested, 0.8% active; AID 646; in the data active means luminescence above about 3900
Isoprot counter: counter-screen for D1 modulators: isoproterenol response in HEK293 cells | HEK293 D1 CRE-luciferase, isoproterenol EC30 counter-screen | calls only at 10 µM | 2,200 tested, 63% active | shares compounds with D1 mod;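 active means luminescence in either replicate above plate mean of wells with a partly effective reference agonist dose plus 3 SD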;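 further: isoproterenol raises cAMP through native beta-adrenoceptor Gs so signal bypasses D1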
* hit, by the source's call; i = inactive; / = no result shown; + = active, no number.

SMILES | M1 ag | M1 antagonist | AP ELISA ortho | mHtt clearance | D1 mod | D1 PAM confirm | D1 ag no DA | Isoprot counter
CCCCn1c(O)c(C(C)=NCc2ccc(F)cc2)c(=O)[nH]c1=O | -0.499 | 0.536 | -10.2 | -5.0 | 4* | 10964* | 1708 | i
O=c1[nH]c2ccccc2c(=O)n1-c1cccc(Cl)c1 | 0.169 | 1.8 | / | 6.9 | 9.16* | 10464* | 1816 | +
NC(=O)CN1C2CCC1CC(NC(=O)C1CC1)C2 (centres undefined) | -0.0194 | 0.149 | 11.6 | / | 0.0165 | / | / | /
NCCc1ccc(O)cc1 | 0.0055 | 0.366 | -4.1 | / | 5.06* | 7676* | 17832* | +
CCCCNC(=O)Nc1ccc(C(O)(C(=O)OCC)C(F)(F)F)cc1 (centres undefined) | -1.46 | -0.331 | / | 33.5 | 0.486 | / | / | /
CCCCOCCCn1c(N)c(C(=O)OC(C)COC)c2nc3ccccc3nc21 (centres undefined) | 3.84 | -0.802 | / | / | 6.75* | 11516* | 1488 | +
CP(=O)(O)CCCN | -0.0177 | 0.271 | 4.0 | 8.7 | -0.048 | / | / | /
O=C(CCCOc1ccc(Cl)cc1Cl)N1CCC2(CC1)OCCO2 | 0.0154 | 0.0188 | 1.4 | -32.0 | 6.6* | 8848* | 1464 | +
COc1cccc(-c2cc(C(F)(F)F)n3nc(C(=O)N4CCC5(CC4)OCCO5)cc3n2)c1 | 1.06 | -0.731 | 13.6 | 10.1 | 2.36* | 9588* | / | i
CCC(C)OC(=O)c1c(N)n(Cc2cccs2)c2nc3ccccc3nc12 (centres undefined) | / | / | / | -4.6 | / | / | / | /
Cc1ccc(CN2CC3CC(C2)c2cccc(=O)n2C3)cc1 (centres undefined) | -0.897 | -0.00769 | / | / | 3.33* | 7636 | 1800 | i
CCOc1cc2[nH]c(=S)n(CCCC(=O)N3CCC4(CC3)OCCO4)c(=O)c2cc1OCC | 0.916 | 0.0502 | 4.1 | 5.8 | 0.848 | / | / | /
CCC(=Nc1ccccc1NC(C)=O)c1c(O)n(C)c(=O)n(C)c1=O | -0.315 | -0.111 | -0.2 | -35.4 | -0.91 | / | / | /
O=c1cccc2n1CC1CC2CN(Cc2c(Cl)cccc2Cl)C1 (centres undefined) | 0.144 | -0.00342 | 3.8 | / | 0.466 | / | / | /
CCOC(=O)N(c1ccccc1)P1(=S)OCC(C)O1 (centres undefined) | / | / | 22.4 | 16.2 | / | / | / | /
CCCCn1c(O)c(C(CC)=NCc2ccc(F)cc2)c(=O)[nH]c1=O | / | / | / | 0.0 | / | / | / | /
CCC(C)NC(=O)c1c(N)n(CCCOC)c2nc3ccccc3nc12 (centres undefined) | -0.95 | 0.142 | 4.9 | 5.9 | 5.09* | 9844* | 1520 | +
O=P1(Nc2cccnc2)COc2ccccc2OC1 | -0.268 | 0.0409 | 1.7 | 3.6 | / | / | / | /
CCC(=NCc1ccco1)c1c(O)[nH]c(=O)[nH]c1=O | -1.12 | 0.0272 | 16.5 | -37.5 | 8.61* | 16800* | / | +
C=CCn1c(O)c(C(C)=NCc2cc(OC)cc(OC)c2)c(=O)[nH]c1=O | -0.0254 | -1.02 | 10.3 | / | 3.2* | 9872* | 1756 | +
CN(C)CCN=Cc1c(O)n(-c2cccc(C(F)(F)F)c2)c(=O)[nH]c1=O | 0.0228 | -1.17 | -5.9 | / | -0.563 | / | / | /
C=CCn1c(O)c(C(C)=NCc2cccnc2)c(=O)[nH]c1=O | -0.446 | 1.61 | 4.5 | 34.0 | 0.649 | / | / | /
CCCCn1c(O)c(C(CC)=NCCc2ccccc2)c(=O)[nH]c1=O | 1.58 | 0.109 | 19.4 | / | 6.28* | 8912* | 1568 | +
COCCCn1c(N)c(C(=O)OC(C)COC)c2nc3ccccc3nc21 (centres undefined) | 0.644 | 0.252 | 6.4 | / | 5.55* | 8820* | 1816 | i
CCOC(=O)N(c1ccccc1)P1(=S)OCCO1 | 0.974 | 0.147 | -3.8 | -31.7 | 7.42* | 19704* | 1752 | +
COc1cccc(-c2nc(CS(=O)CC(=O)N3CCC4(CC3)OCCO4)c(C)o2)c1 (centres undefined) | -1.16 | 0.371 | 14.7 | 34.1 | 1.2 | / | / | /
CCOC(=O)C1SC2(C(F)(F)F)CC1(O)c1c(C)cc(C)nc1O2 (centres undefined) | 1.16 | 0.364 | / | / | -0.707 | / | / | /
CC1(C)CN=C(Nc2ccc(F)c(F)c2)S1 | 0.794 | 0.441 | 11.7 | 1.0 | 12.1* | 25280* | 1544 | +
Cn1c[n+](C)cc1C(O)c1ccccc1 (centres undefined) | 0.203 | 1.05 | 10.6 | 22.9 | 0.181 | / | / | /
COC(=O)N(c1ccccc1)P1(=S)OCCO1 | 0.821 | -0.00566 | -16.4 | / | 5.31* | 11592* | 1628 | +
